In ChEMBL document CHEMBL4364272, “Discovery of a Lead Triphenylethanamine Cholesterol Ester Transfer Protein (CETP) Inhibitor” (ACS Med Chem Lett, 2019):
The source made the active and inactive calls. No cut-off for these calls is given here.

What was measured:
[1] = target: T1, Cholesteryl ester transfer protein (Homo sapiens, UniProt P11597); experiment: Inhibition of human recombinant CETP assessed as reduction in [3H]CE/HDL transfer incubated for 4 hrs by scintillation proximity assay
T1 sequence (P11597 whole entry): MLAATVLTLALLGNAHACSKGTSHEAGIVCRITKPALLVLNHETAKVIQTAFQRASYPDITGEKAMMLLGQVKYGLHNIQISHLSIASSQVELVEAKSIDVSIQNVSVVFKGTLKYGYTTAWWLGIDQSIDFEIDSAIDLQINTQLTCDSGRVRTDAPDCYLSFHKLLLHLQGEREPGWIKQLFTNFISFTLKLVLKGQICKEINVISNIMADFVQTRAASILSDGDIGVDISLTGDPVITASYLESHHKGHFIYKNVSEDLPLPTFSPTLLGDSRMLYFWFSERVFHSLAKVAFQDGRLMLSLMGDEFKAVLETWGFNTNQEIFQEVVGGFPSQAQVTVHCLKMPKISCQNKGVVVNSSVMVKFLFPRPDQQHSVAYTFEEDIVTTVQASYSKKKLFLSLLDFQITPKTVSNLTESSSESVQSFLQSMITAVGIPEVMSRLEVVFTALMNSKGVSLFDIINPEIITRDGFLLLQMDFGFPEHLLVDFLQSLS
Outline: (§1)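 CETP activity was measured by scintillation proximity assay and by human whole plasma assay. Each was run in duplicate at six concentrations, and the mean values were used to calculate IC50.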

[2] = target: T1, Cholesteryl ester transfer protein; experiment: Inhibition of CETP in human whole plasma assessed as reduction in [3H]-CE/HDL transfer incubated for 2.5 hrs by topcount scintillation counting assay; type: cell-free; outline: as §1
[3] = Stability in human liver microsomes assessed as parent compound remaining at 50 uM preincubated for 5 to 7 mins followed by NADPH addition and measured 10 mins post-dose by LC-MS/MS; type: ADME, Microsome; details: read-out: Stability
[4] = Stability in mouse liver microsomes assessed as parent compound remaining at 50 uM preincubated for 5 to 7 mins followed by NADPH addition and measured 10 mins post-dose by LC-MS/MS; type: ADME, Microsome; details: read-out: Stability
[5] = target: T2, Cholesteryl ester transfer protein (Homo sapiens) (UniProt P11597); experiment: Potency index, ratio of torcetrapib IC50 to test compound IC50 for inhibition of CETP in human whole plasma; type: cell-free
T2 sequence (whole entry): T1 sequence (P11597 whole entry)

[6] = Volume of distribution at steady state in Sprague-Dawley rat at 1 mg/kg, iv or 10 mg/kg, po administered via gavage measured upto 24 hrs by LC-MS/MS; type: ADME, organism-based; details: in vivo, read-out: Vdss
Outline: (§2)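 Single IV and oral doses: rat 1 mg/kg IV and 10 mg/kg PO; mouse 5 mg/kg IV and 10 mg/kg PO; monkey 1 mg/kg IV and 5 mg/kg PO. IV vehicle was 10% Cremophor/10% EtOH/80% H2O for rodents and 70% PEG-400/10% EtOH/20% H2O for monkey. Oral vehicle was 15% Miglyol 812/30% Capmul MCM/15% Triacetin/40% Cremophor RH40, or the Cremophor vehicle for rat. Vss, Cl, t1/2 and %F were derived.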

[7] = Clearance in Sprague-Dawley rat at 1 mg/kg, iv or 10 mg/kg, po administered via gavage measured upto 24 hrs by LC-MS/MS; type: ADME, organism-based; details: in vivo; outline: as §2
[8] = Half life in Sprague-Dawley rat at 1 mg/kg, iv or 10 mg/kg, po administered via gavage measured upto 24 hrs by LC-MS/MS; type: ADME, organism-based; details: in vivo; outline: as §2
[9] = Oral bioavailability in Sprague-Dawley rat at 10 mg/kg administered via gavage measured upto 24 hrs by LC-MS/MS; type: ADME, organism-based; details: in vivo; outline: as §2
[10] = Volume of distribution at steady state in Balb/c mouse at 5 mg/kg, iv or 10 mg/kg, po administered via gavage measured upto 24 hrs by LC-MS/MS; type: ADME, organism-based; details: in vivo, read-out: Vdss; outline: as §2
[11] = Clearance in Balb/c mouse at 5 mg/kg, iv or 10 mg/kg, po administered via gavage measured upto 24 hrs by LC-MS/MS; type: ADME, organism-based; details: in vivo; outline: as §2
[12] = Half life in Balb/c mouse at 5 mg/kg, iv or 10 mg/kg, po administered via gavage measured upto 24 hrs by LC-MS/MS; type: ADME, organism-based; details: in vivo; outline: as §2
[13] = Oral bioavailability in Balb/c mouse at 10 mg/kg measured upto 24 hrs by LC-MS/MS; type: ADME, organism-based; details: in vivo; outline: as §2
[14] = Volume of distribution at steady state in cynomolgus monkey at 1 mg/kg, iv or 5 mg/kg, po administered via gavage measured upto 24 hrs by LC-MS/MS; type: ADME, organism-based, Macaca fascicularis; details: in vivo, read-out: Vdss; outline: as §2
[15] = Clearance in cynomolgus monkey at 1 mg/kg, iv or 5 mg/kg, po administered via gavage measured upto 24 hrs by LC-MS/MS; type: ADME, organism-based, Macaca fascicularis; details: in vivo; outline: as §2
[16] = Half life in cynomolgus monkey at 1 mg/kg, iv or 5 mg/kg, po administered via gavage measured upto 24 hrs by LC-MS/MS; type: ADME, organism-based, Macaca fascicularis; details: in vivo; outline: as §2
[17] = Oral bioavailability in cynomolgus monkey at 5 mg/kg administered via gavage measured upto 24 hrs by LC-MS/MS; type: ADME, organism-based, Macaca fascicularis; details: in vivo; outline: as §2
[18] = system: Mus musculus; experiment: In vivo inhibition of CETP in hCETP/apoB-100 dual transgenic mouse assessed as reduction in [3H]-CE transfer at 0.5 mg/kg, po administered via gavage measured after 2 to 8 hrs by radioactivity based assay; type: functional, organism-based
[19] = system: Hamster; experiment: In vivo inhibition of CETP in hamster assessed as increase in HDL cholesterol at 10 mg/kg, po qd administered for 7 days measured 6 hrs post-dose on every other day by FPLC analysis relative to control; type: functional; details: Cricetinae
Outline: (§3)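 Hamsters received 10 mg/kg. Plasma cholesterol profiles were resolved by FPLC to give HDL cholesterol change, and plasma exposure was measured.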

[20] = system: CYP11B1; experiment: Effect on CYP11B1 gene expression in human NCI-H295R cells at 10 uM measured after 24 hrs relative to control; type: ADME, cell-based; details: read-out: FC
Outline: (§4)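 H295R cells were incubated for 24 h with test agent at 10 μM or angiotensin-II at 0.1 μM. CYP11B1 and CYP11B2 mRNA levels were measured and expressed as fold of control.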

[21] = system: CYP11B2; experiment: Effect on CYP11B2 gene expression in human NCI-H295R cells at 10 uM measured after 24 hrs relative to control; type: ADME, cell-based; details: read-out: FC; outline: as §4
[22] = Cardiac toxicity in telemetered rat assessed as change in systolic blood pressure at 2.5 mg/kg administered as iv infusion for 5 mins followed by 7.5 mg/kg, iv infusion for 55 mins; type: organism-based; details: in vivo
Outline: (§5)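 Rats were telemetered and given a total of 10 mg/kg IV: 2.5 mg/kg infused over 5 min, then 7.5 mg/kg infused over 55 min (n = 7). Mean, systolic and diastolic BP, heart rate and locomotor activity were monitored, and the observed Cmax was recorded.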

[23] = Cardiac toxicity in telemetered rat assessed as change in diastolic blood pressure at 2.5 mg/kg administered as iv infusion for 5 mins followed by 7.5 mg/kg, iv infusion for 55 mins; type: organism-based; details: in vivo; outline: as §5
[24] = Cardiac toxicity in telemetered rat assessed as change in heart rate at 2.5 mg/kg administered as iv infusion for 5 mins followed by 7.5 mg/kg, iv infusion for 55 mins; type: organism-based; details: in vivo; outline: as §5
[25] = Toxicity in telemetered rat assessed as effect on locomotor activity at 2.5 mg/kg administered as iv infusion for 5 mins followed by 7.5 mg/kg, iv infusion for 55 mins; type: organism-based; details: in vivo; outline: as §5
[26] = Cmax in telemetered rat at 2.5 mg/kg administered as iv infusion for 5 mins followed by 7.5 mg/kg, iv infusion for 55 mins; type: ADME, organism-based; parameters: dose 2.5 mg/kg, route intravenous; details: in vivo; outline: as §5
[27] = Plasma concentration in hamster at 10 mg/kg, po qd administered for 7 days; type: ADME, organism-based; details: cricetinae; outline: as §3
[28] = target: Voltage-gated inwardly rectifying potassium channel KCNH2 (Homo sapiens, UniProt Q12809); experiment: Inhibition of human ERG expressed in HEK293 cells by flux assay
Voltage-gated inwardly rectifying potassium channel KCNH2, sequence (Q12809 whole entry): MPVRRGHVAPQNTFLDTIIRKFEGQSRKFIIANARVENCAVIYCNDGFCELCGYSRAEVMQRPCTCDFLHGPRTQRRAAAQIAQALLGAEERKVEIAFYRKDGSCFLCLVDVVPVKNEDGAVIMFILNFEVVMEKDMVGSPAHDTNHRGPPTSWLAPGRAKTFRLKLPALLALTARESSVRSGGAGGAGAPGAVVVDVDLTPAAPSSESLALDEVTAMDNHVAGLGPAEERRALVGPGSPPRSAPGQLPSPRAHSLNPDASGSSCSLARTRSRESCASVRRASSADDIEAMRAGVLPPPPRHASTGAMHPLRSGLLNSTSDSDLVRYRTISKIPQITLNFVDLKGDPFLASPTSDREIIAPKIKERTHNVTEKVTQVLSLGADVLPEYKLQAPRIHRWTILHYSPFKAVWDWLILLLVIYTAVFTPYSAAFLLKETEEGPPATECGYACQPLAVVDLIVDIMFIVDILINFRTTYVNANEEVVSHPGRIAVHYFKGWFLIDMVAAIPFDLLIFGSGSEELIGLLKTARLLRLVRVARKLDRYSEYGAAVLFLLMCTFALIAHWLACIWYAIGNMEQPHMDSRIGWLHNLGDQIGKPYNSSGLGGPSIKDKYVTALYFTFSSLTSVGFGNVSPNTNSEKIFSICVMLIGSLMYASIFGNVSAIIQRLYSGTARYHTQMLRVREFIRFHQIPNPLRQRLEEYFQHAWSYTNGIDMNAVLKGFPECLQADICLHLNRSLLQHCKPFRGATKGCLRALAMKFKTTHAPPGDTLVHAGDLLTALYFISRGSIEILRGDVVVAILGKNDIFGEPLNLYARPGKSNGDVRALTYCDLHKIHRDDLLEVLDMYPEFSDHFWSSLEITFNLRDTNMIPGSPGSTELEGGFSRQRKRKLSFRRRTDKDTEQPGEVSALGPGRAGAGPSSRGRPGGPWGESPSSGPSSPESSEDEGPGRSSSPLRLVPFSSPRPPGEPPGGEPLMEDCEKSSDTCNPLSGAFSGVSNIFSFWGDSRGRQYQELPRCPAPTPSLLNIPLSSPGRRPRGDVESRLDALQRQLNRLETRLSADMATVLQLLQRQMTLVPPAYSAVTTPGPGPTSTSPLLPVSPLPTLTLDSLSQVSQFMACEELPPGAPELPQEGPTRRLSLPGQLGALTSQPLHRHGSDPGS

IC50 [1]: 2 nM | IC50 [2]: 62 nM | remaining at 10 min, 50 µM [3]: 100% | remaining at 10 min, 50 µM [4]: 100% | Ratio IC50 [5]: 2 | Vd [6]: 1.5 L/kg | clearance [7]: 2.9 mL/min/kg | half-life [8]: 25 h | bioavailability [9]: 39% | Vd [10]: 0.4 L/kg | clearance [11]: 1.9 mL/min/kg | half-life [12]: 5 h | bioavailability [13]: 18% | Vd [14]: 3.7 L/kg | clearance [15]: 0.7 mL/min/kg | half-life [16]: 69 h | bioavailability [17]: 27% | fold induction at 24 h, 10 µM [20]: 1.3 | fold induction at 24 h, 10 µM [21]: 0.9 to 2.1 | concentration at 168 h [27]: 0.9 µM
SMILES: NC(C(=O)N[C@@](Cc1ccccc1)(c1cc(F)cc(OC(F)(F)C(F)F)c1)c1ccc(F)c(OC2CC2)c1)C(O)(C(F)(F)F)C(F)(F)F (stereo partly drawn)
inhibition [18]: Active | inhibition in vivo at 10 mg/kg [19]: 32% | Activity [22]: Non-Toxic | Activity [23]: Non-Toxic | Activity [24]: Non-Toxic | Activity [25]: Non-Toxic | Cmax [26]: 23.5 µM | IC50 [28]: > 80000 nM
